ABCB6 inh MLPCN – blocks the human ABCB6 transporter; K562-ABCB6 porphyrin accumulation, flow cytometry, 1 h; active compounds read low; 0.19% of 360,000 active; fluorescence ratio to DMSO, % at 10 µM; Q9NP58; AID 602162;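 active = fluorescence ratio to DMSO below 75%, the collection mean minus 3 SD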;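 also: signal is porphyrin accumulated inside mitochondria; 100% equals median channel fluorescence of DMSO control wells; lower ratio means ABCB6 inhibition with less porphyrin fluorescence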
TNAP act hi DEA – TNAP (human) activation, high acceptor; purified TNAP, CDP-star luminescence, 1 M DEA, 30 min; active compounds read high; 0 = EDTA background, 1 = DMSO-only activity; activation factor at 20 µM; 200,000 tested, under 10 active; AID 1136;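 active = activation factor at least 2 at 20 µM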
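Control set: EDTA negative control, DMSO positive control / Assay system: human TNAP / Quantity: TNAP 1/800 final / Evaluation: TNAP activation factor scaled between EDTA and DMSO control wells / Measured by: luminescent substrate turnover signal / Compound dosing: one dose, 20 µM / Times: 30 min enzyme reaction at room temperature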
CHT allo act – human CHT allosteric activation; Q9GZV3; CHT-expressing cells, membrane potential dye, choline EC20; active compounds read high; LV-AA mutant CHT in HEK293 cells; B-score at 10 µM; 0.49% of 310,000 active;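 active = initial fluorescence not abnormally high and integrated response B-score, plate-corrected, over 3 SD above library mean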
Target sequence (Q9GZV3 whole entry, looked up): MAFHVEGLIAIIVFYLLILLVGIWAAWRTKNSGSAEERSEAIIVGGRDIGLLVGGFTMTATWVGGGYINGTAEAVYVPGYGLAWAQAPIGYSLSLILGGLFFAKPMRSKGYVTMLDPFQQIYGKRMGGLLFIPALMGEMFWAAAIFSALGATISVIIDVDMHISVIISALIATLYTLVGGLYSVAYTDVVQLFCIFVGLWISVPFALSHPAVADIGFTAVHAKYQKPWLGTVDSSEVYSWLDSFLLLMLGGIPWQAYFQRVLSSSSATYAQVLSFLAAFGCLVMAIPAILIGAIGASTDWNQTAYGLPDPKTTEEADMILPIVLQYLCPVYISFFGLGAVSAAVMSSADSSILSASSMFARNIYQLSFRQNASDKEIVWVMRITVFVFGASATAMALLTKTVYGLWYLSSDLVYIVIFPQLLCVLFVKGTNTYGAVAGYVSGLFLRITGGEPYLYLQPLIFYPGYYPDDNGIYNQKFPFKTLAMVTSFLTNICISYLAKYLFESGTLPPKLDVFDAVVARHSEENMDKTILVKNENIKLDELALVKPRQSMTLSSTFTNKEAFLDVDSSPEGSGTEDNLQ
TNAP inh no acc – inhibitors of human TNAP without phosphate acceptor | P05186 | purified TNAP, CDP-star luminescence, 30 min | inhibition, % at 20 µM | 0.26% of 200,000 active | AID 1012;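 active = tissue-nonspecific alkaline phosphatase inhibition above about 50% at 20 µM in the single-dose screen, limit read from the data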;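 also: 0% = DMSO negative control and 100% = EDTA positive control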
TNAP inh hi DEA – blocks human TNAP under high phosphate acceptor concentration; AID 1135; purified TNAP, CDP-star luminescence, 1 M DEA; 0.03% of 200,000 active; inhibition, % at 20 µM;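 active = over 50% inhibition of tissue-nonspecific alkaline phosphatase at 20 µM in the single-dose screen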;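 also: plate controls were DMSO wells for no effect and EDTA-quenched wells as full inhibition for full effect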
CHT block – human CHT choline transport inhibition; CHT-expressing cells, membrane potential dye, choline response; active compounds read low; B-score at 10 µM; 0.86% of 310,000 active;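 active = B-score over 3 SD under the library average, and starting fluorescence ratio not unusually high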;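 also: choline stimulus applied at its EC90 after an EC20 pre-addition; B-score computed on integrated fluorescence ratio after choline addition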
CHT inh conf – confirmation of human choline transporter CHT inhibitors; shares compounds with CHT block; CHT-expressing cells, choline membrane potential dye; LV-to-AA substituted CHT, HEK293 cells; CHT activity remaining % of control (active compounds read low), % at 10 µM; 70% of 2,400 active; AID 493221;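 active = choline transporter activity left, mean of duplicates at 10 µM, below buffer-only control mean minus 3 SD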;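 also: depolarization triggered by choline at its EC90 following an EC20 pre-addition; 0% = hemicholinium-3 full block and 100% = buffer-only control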
HEK293 CHT ctr – CHT inhibitor counter-screen hit in parental HEK293 cells; AID 493222; membrane potential dye, choline response; active = decrease or increase beyond buffer ±3SD; membrane potential ratio readout (active if shifted either direction beyond buffer ±3SD; no single direction) at 10 µM; 4% of 2,400 active; shares compounds with CHT block;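 also: parental cells lack the transporter so any hit is non-specific; ratio is peak minus trough fluorescence over baseline after EC90 choline challenge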
* marks the source's active call; other numbers are inactive results; i = inactive; / = not tested or not shown. Sampled rows, rich in hits. Any-hit rate of the full collection: about 1.4%.

SMILES	ABCB6 inh MLPCN	TNAP act hi DEA	CHT allo act	TNAP inh no acc	TNAP inh hi DEA	CHT block	CHT inh conf	HEK293 CHT ctr
O=C(NC1CCCC1)C1CCN(C(=O)c2ccc(Cl)cc2)CC1	96	/	i	/	/	i	/	/
CN(CC(=O)Nc1ccc(OC(F)(F)F)cc1)C(=O)/C=C/c1cc2c(cc1[N+](=O)[O-])OCO2	99	/	/	/	/	/	/	/
COC(=O)COc1ccc(-c2ccc(F)cc2)cc1C=O	97	1	i	-4	4	i	/	/
CCCC1OC(c2ccco2)OCC1CC (configuration not stated)	97	/	/	/	/	/	/	/
O=C(O)c1ccc(-c2noc(-c3cccc(F)c3)n2)cc1	90	/	i	/	/	i	/	/
Cc1ccc(CNC(=O)N[C@@H](Cc2ccccc2)C(=O)O)cc1	95	1	i	-2	1	-16*	60%*	i
NC(COCc1ccccc1)c1csc(NC(=O)Nc2cccc(Cl)c2)n1 (configuration not stated)	98	/	/	/	/	/	/	/
CC1C/C(=N/NC(=O)c2cccc(F)c2)c2ccc(O)cc2C1 (configuration not stated)	112	1	i	-6	2	i	/	/
O=C(O)C1Nc2c(O)cc(Cl)c([N+](=O)[O-])c2C2C=CCC12 (configuration not stated)	107	0.7	i	65*	31	i	/	/
CN(CC(=O)NCc1ccco1)CC(=O)Nc1cc(S(C)(=O)=O)ccc1Cl	104	/	/	/	/	/	/	/
CC(C)CCC(=O)N1CCOC1=O	103	/	i	/	/	i	/	/
Fc1ccc(CSc2nc3ncccc3[nH]2)cc1	197	1.1	i	-18	-5	-6*	i	i
CCOc1cc(/C=C2/SC(=S)N(CC3CCCO3)C2=O)ccc1O (configuration not stated)	230	0.5	i	33	52*	i	/	/
CCSc1nnc(NC(=O)C(C)(C(F)(F)F)C(F)(F)F)s1	96	1.1	i	-3	-8	-8.8*	70%*	i
O=C(CSc1nnc(-c2ccncc2)n1Cc1ccco1)c1ccc(Cl)cc1	94	1	i	-2	3	-5.8*	70%*	i
CC(=O)OC1CC2(C)/C(=N\O)CCC2C2CCc3cc(O)ccc3C12 (configuration not stated)	102	/	i	/	/	-11*	3.2%*	i
CC(C)CCn1c(SC(C)C(=O)NC2CC2)nc2ccccc2c1=O (configuration not stated)	102	/	i	/	/	i	/	/
CSc1ccc(CN2CCC(Oc3ccc(C(=O)N4CCCC4)cc3)CC2)cc1	107	/	i	/	/	i	/	/
N=C(N)SCc1cn2ccccc2n1	99	1	i	59*	0	i	/	/
COc1ccc(NC(=O)c2sc3nc(-c4cccnc4)ccc3c2N)cc1	94	/	i	/	/	i	/	/
Cc1ccc[n+](CC(=O)Nc2cc(C(F)(F)F)ccc2N2CCOCC2)c1	97	1	i	-2	-3	-8*	25%*	i
Cc1noc(C)c1COC(=O)c1ccccc1Sc1ccccc1C#N	92	1	i	-13	-3	-6.1*	i	i
N#C/C(=N\Nc1ccc(F)cc1)C(=O)C1CC1	90	/	i	/	/	-6.2*	50%*	i
Cc1cnc(NC(=O)c2cc3ccccc3o2)s1	101	1.1	i	-21	-5	i	/	/
COc1ccc(C=O)cc1Cn1cnc2c(cnn2C)c1=O	101	1	i	-2	0	-5.7*	i	i
SMILES	ABCB6 inh MLPCN	TNAP act hi DEA	CHT allo act	TNAP inh no acc	TNAP inh hi DEA	CHT block	CHT inh conf	HEK293 CHT ctr
O=C(c1cccs1)N1CCc2c([nH]c3ccccc23)C1c1ccccn1 (configuration not stated)	99	1.1	i	-8	-8	i	/	/
CCOc1cc(/C=C2/C(=O)ON=C2C)cc(Br)c1O	97	/	i	/	/	-9.6*	42%*	i
Cc1cccc(CS(=O)(=O)c2ncc(Cl)c(C(=O)NCc3ccccc3)n2)c1	97	/	i	/	/	i	/	/
COc1ccccc1-c1coc2cc(O)cc(O)c2c1=O	101	1	i	-8	-5	-5.9*	65%*	i
Cc1nc2ccccc2n1CSc1ccccc1	97	1	i	-5	-4	i	i	i
COc1cc(C2Nc3ccc4ncccc4c3C3=C2C(=O)CCC3)ccc1O (configuration not stated)	92	1	i	-1	-5	-6.2*	i	i
Cc1cccc(C(=O)N[C@H](C(=O)Nc2ncc(C)s2)C(C)C)c1	96	1	i	-3	-1	-11*	i	i
O=[N+]([O-])c1ccc(Sc2ncc3ccccn23)nc1	103	/	i	/	/	-13*	7.7%*	i
CCOc1cc(/C=C2\C(=O)ON=C2c2ccccc2)cc(Br)c1O	113	/	i	/	/	-5.6*	44%*	i
O=C(Nc1ccc2c(c1)C(=O)NC2=O)c1cccc(Cl)c1	98	/	i	/	/	i	/	/
Cc1ccccc1CNS(=O)(=O)c1ccc2c(c1)OCCO2	95	1	i	-10	-1	-5.8*	64%*	i
C=Cn1cc[n+](CC(=O)c2ccc(Cl)c(Cl)c2)c1	99	/	i	/	/	-7.2*	48%*	i
CCN(CC)c1ccc(-c2nnc(SCC(=O)N(CCOC)c3c(N)n(CC(C)C)c(=O)[nH]c3=O)o2)cc1	100	/	i	/	/	i	/	/
O=C(CCl)N(c1ccc(Cl)cc1)c1c[nH]c2ccccc12	92	1	i	0	4	-5.9*	56%*	i
